Measurements taken from ChEMBL document CHEMBL2424601, “Synthetic chondramide A analogues stabilize filamentous actin and block invasion by Toxoplasma gondii” (J Nat Prod, 2013).
Active and inactive are the calls of the source. No cut-off for these calls is given here.

Experiments:
Toxoplasma gondii [1] = assay: Antiparasitic activity against Toxoplasma gondii expressing beta-galactosidase infected in HFF assessed as parasite growth inhibition after 72 hrs; format: functional, organism-based
Summary of the method: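 β-gal-expressing parasites preincubated 30 min with compound dilutions in DMEM/10% FBS/gentamicin containing 0.2% DMSO, then inoculated at 500/well onto confluent HFF monolayers and cultured continuously; 72 h at 37 °C, 5% CO2. Lysed cells read with chlorophenol red-β-d-galactopyranoside at A570, normalized to untreated control; EC50 from variable-slope log(inhibitor)-response fit, three experiments (n = 4 replicates).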

Toxoplasma gondii [2] = assay: Antiparasitic activity against Toxoplasma gondii expressing beta-galactosidase infected in HFF assessed as parasite growth inhibition treated for 2 hrs followed by washout measured after 48 hrs after 72 hrs relative to continuous culture in presence of drug for 48 hrs; format: functional
Summary of the method: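 β-gal-expressing T. gondii preincubated 30 min with compound dilutions in complete DMEM (10% FBS, gentamicin, 0.2% DMSO), 500 parasites/well onto confluent HFF; compound washed out after 2 h versus continuous exposure; 72 h at 37 °C, 5% CO2. Lysis, chlorophenol red-β-D-galactopyranoside, A570 normalized to untreated; variable-slope log(inhibitor)-response fit; three experiments, n = 4.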

[3] = target: Actin (Toxoplasma gondii) (UniProt P53476); assay: Induction of Toxoplasma gondii N-terminally his-tagged recombinant actin polymerization after 1 hr
Sequence of Actin (Toxoplasma gondii) (P53476 whole entry): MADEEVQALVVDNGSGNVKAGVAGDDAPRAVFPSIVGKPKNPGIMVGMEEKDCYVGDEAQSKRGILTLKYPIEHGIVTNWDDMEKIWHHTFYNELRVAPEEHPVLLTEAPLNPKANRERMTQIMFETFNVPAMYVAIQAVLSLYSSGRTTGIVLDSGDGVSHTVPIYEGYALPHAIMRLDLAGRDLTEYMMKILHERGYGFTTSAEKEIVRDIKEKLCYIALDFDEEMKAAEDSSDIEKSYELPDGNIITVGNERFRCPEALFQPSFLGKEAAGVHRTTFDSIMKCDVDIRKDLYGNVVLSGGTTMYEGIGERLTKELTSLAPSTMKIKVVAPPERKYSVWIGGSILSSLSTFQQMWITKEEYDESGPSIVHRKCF
Summary of the method: (§1)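 His-tagged TgACTI from baculovirus, Ni-NTA purified, cleared at 100000g; 5 μM actin in F-buffer (50 mM KCl, 2 mM MgCl2, 1 mM ATP) with compound plus Alexa 488 phalloidin 1.2 U/μL, 1 h; filaments imaged by fluorescence microscopy (63× oil); lengths averaged over three filaments per point.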

HFF = assay: Cytotoxicity against HFF after 72 hrs; format: cell-based; settings: human
Summary of the method: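 Confluent HFF monolayers given serial dilutions in complete DMEM with 0.2% DMSO for 72 h; viable cells by MTS colorimetric assay, normalized to untreated cells.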

[4] = target: Actin (Toxoplasma gondii) (UniProt P53476); assay: Induction of Toxoplasma gondii N-terminally his-tagged recombinant actin polymerization at 2 uM after 1 hr using phalloidin staining by fluorescence microscopic analysis; summary of the method: as §1
[5] = target: Actin (Toxoplasma gondii) (UniProt P53476); assay: Induction of Toxoplasma gondii N-terminally his-tagged recombinant actin polymerization at 0.25 uM after 1 hr using phalloidin staining by fluorescence microscopic analysis; summary of the method: as §1

Row | SMILES | EC50 (Toxoplasma gondii [1]) | other results
1 | CO[C@@H]1C(=O)O[C@H](C)[C@H](C)/C=C(\C)C[C@H](C)C(=O)N[C@@H](C)C(=O)N(C)[C@H](Cc2c[nH]c3ccccc23)C(=O)N[C@H]1c1ccc([N+](=O)[O-])cc1 | 610 nM | 
2 | C/C1=C\[C@H](C)C[C@H](C)OC(=O)C[C@H](c2ccc(O)cc2)NC(=O)[C@@H](Cc2c(Br)[nH]c3ccccc23)N(C)C(=O)[C@H](C)NC(=O)[C@@H](C)C1 [JASPAMIDE] | 340 nM | fold change (FC) (Toxoplasma gondii [2]): 1.5; Activity [3]: Active; Activity (HFF): Toxic
3 | CO[C@@H]1C(=O)O[C@H](C)[C@H](C)/C=C(\C)C[C@H](C)C(=O)N[C@@H](C)C(=O)N(C)[C@H](Cc2c[nH]c3ccccc23)C(=O)N[C@H]1c1ccc(CCO)cc1 | 600 nM | 
4 | CO[C@@H]1C(=O)O[C@H](C)[C@H](C)/C=C(\C)C[C@H](C)C(=O)N[C@@H](C)C(=O)N(C)[C@H](Cc2c[nH]c3ccccc23)C(=O)N[C@H]1c1ccc(N)cc1 | 660 nM | 
5 | CO[C@@H]1C(=O)O[C@H](C)[C@H](C)/C=C(\C)C[C@H](C)C(=O)N[C@@H](C)C(=O)N(C)[C@H](Cc2c[nH]c3ccccc23)C(=O)N[C@H]1c1ccc(C(N)=O)cc1 | ≥ 45000 nM | 
6 | CO[C@@H]1C(=O)O[C@H](C)[C@H](C)/C=C(\C)C[C@H](C)C(=O)N[C@@H](C)C(=O)N(C)[C@H](Cc2c[nH]c3ccccc23)C(=O)N[C@H]1c1ccc(-c2ccccc2)cc1 | 1340 nM | 
7 | COc1ccc([C@@H]2NC(=O)[C@@H](Cc3c[nH]c4ccccc34)N(C)C(=O)[C@H](C)NC(=O)[C@@H](C)C/C(C)=C/[C@@H](C)[C@@H](C)OC(=O)[C@H]2OC)cc1 | 690 nM | 
8 | CO[C@@H]1C(=O)O[C@H](C)[C@H](C)/C=C(\C)C[C@H](C)C(=O)N[C@@H](C)C(=O)N(C)[C@H](Cc2c[nH]c3ccccc23)C(=O)N[C@H]1c1ccccc1 | 510 nM | fold change (FC) (Toxoplasma gondii [2]): 1.5; Activity [4]: Active; Activity [5]: Active; Activity [3]: Dose-dependent effect
9 | CO[C@@H]1C(=O)O[C@H](C)[C@H](C)/C=C(\C)C[C@H](C)C(=O)N[C@@H](C)C(=O)N(C)[C@H](Cc2c[nH]c3ccccc23)C(=O)N[C@H]1c1ccc(F)cc1 | 320 nM | 
10 | CO[C@@H]1C(=O)O[C@H](C)[C@H](C)/C=C(\C)C[C@H](C)C(=O)N[C@@H](C)C(=O)N(C)[C@H](Cc2c[nH]c3ccccc23)C(=O)N[C@H]1c1ccc(C)cc1 | 530 nM | 
11 | CO[C@@H]1C(=O)O[C@H](C)[C@H](C)/C=C(\C)C[C@H](C)C(=O)N[C@@H](C)C(=O)N(C)[C@H](Cc2c[nH]c3ccccc23)C(=O)N[C@H]1c1ccc(O)cc1 | 560 nM | Activity [4]: Active; Activity [5]: Active; Activity [3]: Dose-dependent effect; Activity (HFF): Toxic
12 | C/C1=C\[C@@H](C)[C@@H](C)OC(=O)C[C@H](c2ccc(O)cc2)NC(=O)[C@@H](Cc2c[nH]c3ccccc23)N(C)C(=O)[C@H](C)NC(=O)[C@@H](C)C1 | 480 nM | Activity (HFF): Toxic
13 | CO[C@@H]1C(=O)O[C@H](C)[C@H](C)/C=C(\C)C[C@H](C)C(=O)N[C@@H](C)C(=O)N(C)[C@H](Cc2c[nH]c3ccccc23)C(=O)N[C@H]1c1ccc(C#N)cc1 | 380 nM | 
14 | CO[C@@H]1C(=O)O[C@H](C)[C@H](C)/C=C(\C)C[C@H](C)C(=O)N[C@@H](C)C(=O)N(C)[C@H](Cc2c[nH]c3ccccc23)C(=O)N[C@H]1c1ccc(CO)cc1 | 740 nM | 
15 | CO[C@@H]1C(=O)O[C@H](C)[C@H](C)/C=C(\C)C[C@H](C)C(=O)N[C@@H](C)C(=O)N(C)[C@H](Cc2c(Cl)[nH]c3ccccc23)C(=O)N[C@H]1c1ccc(O)cc1 | 220 nM | Activity (HFF): Toxic
